Records with an inconclusive call do not appear.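 The calls were made as follows, unless noted: active = viability at or below 27.92% in each of two runs, the all-compound median minus 4 SD; inconclusive = no clear call, values can overlap the other calls; inactive = the rest.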
Tests used:
[1] = OD615 S. cerevisiae growth inhibition, permissive medium, pilot counter-assay, permissive growth control for S. cerevisiae lifespan shortening project (AID 705;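 active = growth inhibition above 25% in both replicates, a cutoff set 3 SD above the mean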); conditions: OD615, 24 h, at 10 µM, stronger effect = higher value
How it was run: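 System: Engineered DeaD yeast | Buffer or medium: SC raffinose/galactose permissive medium | Incubation: Cells pre-grown 4 h, then 24 h compound exposure, 30 °C humidified | Measured by: Absorbance (optical density) at 615 nm | Read-out: Reduction in yeast growth (OD615)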

[2] = Restrictive medium S. cerevisiae growth inhibition, OD615, pilot screen of yeast lifespan reduction project, restrictive growth control (AID 706;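 active = growth inhibition above a set limit, 3 SD over mean compound inhibition, in both replicates, cut at about 43% in these data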;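 also: modified DeaD lifespan yeast strain shifted to restrictive glucose medium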); conditions: OD615, 48 h, at 10 µM, stronger effect = higher value
How it was run: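 Material: modified S. cerevisiae; Medium: glucose-based CSMM-D restrictive medium; Compound dosing: one concentration, 10 µM final, 0.25% DMSO; Incubation: 48 h compound exposure at 30 °C; Measured by: OD615.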

[3] = viability gain of MRP-1-high H69AR cells under doxorubicin, pilot screen, MRP-1 activator project, CellTiter-Glo, duplicate (AID 807;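 active = viability increase at or above a cutoff of the median across tested compounds plus 3 SD, cut at about 8.5% in these data, passing the limit was not always enough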;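 also: compound pretreatment 18-22 h then 72 h combined with doxorubicin; 0% = doxorubicin alone and 100% = vehicle without doxorubicin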); conditions: H69AR viability with doxorubicin, CellTiter-Glo luminescence; at 10 µM; stronger effect = higher value
[4] = growth suppression of beta-catenin knockout HCT116, pilot screen, human colon tumor cells (AID 823;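 active = cell viability at or below a set limit in both duplicate runs, the limit being the all-compound median minus 4 SD, cut at about 23% in these data, passing the limit was not always enough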;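 also: 0% = wells killed by 20 µM Hyamine and 100% = untreated DMSO cell wells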); conditions: CellTiter-Glo, 60 h, at 10 µM, stronger effect = lower value
[5] = growth suppression of PTEN-deleted HCT116, pilot screen, cell-based, HCT116 clonal line, CellTiter-Glo (AID 824); conditions: 60 h, at 10 µM, stronger effect = lower value;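 also: 0% = 20 µM Hyamine control and 100% = vehicle cell control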
[6] = inhibitors of the yeast RAM network, pilot screen, dse1pr::URA3 reporter, 5-FOA selection (AID 869;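 active = inhibition over a set limit, the all-compound mean plus 3 SD, in both replicate runs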;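 also: 0% = DMSO wells with no growth and 100% = 10 µM 1-NA-PP1 with full growth; RAM network block rescues cells from 5-FOA so hits raise OD615 growth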); conditions: S. cerevisiae dse1pr::URA3 5-FOA growth, OD615, 2 d; at 10 µM; stronger effect = higher value; strain carries analog-sensitive mutant Cbk1 kinase
[7] = RAM signaling pathway blockade in yeast – S. cerevisiae, Pdr1DBD-CYC8 efflux-inhibited sensitized strain, primary screen (AID 1298;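 active = RAM network inhibition above 8.4% in each of two replicates, 3 SD over the compound average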;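 also: 0% = DMSO untreated cells without growth and 100% = 10 µM 1-NA-PP1 full growth; higher means more yeast growth rescued from 5-FOA killing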); conditions: S. cerevisiae cbk1-as DSE1-URA3 strain, 5-FOA growth OD615, 2 d; at 50 µM; stronger effect = higher value

Cc1cccc(NC(=O)c2ccc(S(=O)(=O)N3CCCCC3)cc2)n1
inactive: growth inhibition [1] -8.26% | growth inhibition [2] -4% | viability increase [3] 1.43% | viability [4] 94.5% | viability [5] 87% | inhibition [6] -0.09% | RAM network inhibition [7] 0.16%

C=CCn1c(NCc2cc(C)ccc2O)nc2ccccc21
inactive: growth inhibition [1] -18.2% | growth inhibition [2] -17.9% | viability increase [3] -2.74% | viability [4] 82.8% | viability [5] 70.6% | inhibition [6] -0.74% | RAM network inhibition [7] 2.04%

CCOC(=O)C1=C(C)NC(C)=C(C(=O)OCC)C1c1nc2ccccc2[nH]1
inactive: growth inhibition [1] -21.8% | growth inhibition [2] -11.2% | viability increase [3] -1.33% | viability [4] 96.2% | viability [5] 96.3% | inhibition [6] 0.96% | RAM network inhibition [7] 1.43%

CC1C(c2ccccc2)=[N+]([O-])C2(CCCC2)N1O (stereo not drawn)
inactive: growth inhibition [1] -2.46% | growth inhibition [2] -6.78% | viability increase [3] -3.01% | viability [4] 97% | viability [5] 96.6% | inhibition [6] 1.53% | RAM network inhibition [7] 1.41%

Cc1ccc(-n2c(SCC(=O)Nc3nccs3)nc3c(c2=O)SCC3)cc1
inactive: growth inhibition [1] -10.3% | growth inhibition [2] -5.16% | viability increase [3] -6.87% | viability [4] 94.2% | viability [5] 92.2% | inhibition [6] 3.41% | RAM network inhibition [7] 6.62%

CCOc1ccc(N(CC(=O)Nc2ccc3c(c2)OCCO3)S(=O)(=O)c2c(C)noc2C)cc1
inactive: growth inhibition [1] -6.29% | growth inhibition [2] -0.165% | viability increase [3] -3.41% | viability [4] 81.6% | viability [5] 87% | inhibition [6] 3.58% | RAM network inhibition [7] 4.67%

Cc1ccc(-c2nc(CS(=O)(=O)CC(=O)N3CCCCCC3)c(C)o2)cc1
inactive: growth inhibition [1] -2.76% | growth inhibition [2] 0.63% | viability increase [3] -1.22% | viability [4] 50% | viability [5] 70.6% | inhibition [6] 0.26% | RAM network inhibition [7] 4.22%

COc1ccc2c(C)cc(=O)oc2c1C
inactive: growth inhibition [1] 2.89% | growth inhibition [2] -2.73% | viability increase [3] -2.26% | viability [4] 102% | viability [5] 94.7% | inhibition [6] 1.96% | RAM network inhibition [7] 5.35%

O=C(O)CC(Cn1cnnn1)c1ccccc1 (stereo not drawn)
inactive: growth inhibition [1] 3.8% | growth inhibition [2] -2.96% | viability increase [3] -0.66% | viability [4] 103% | viability [5] 101% | inhibition [6] 1.12% | RAM network inhibition [7] 2.58%

COc1ccccc1N1CCN(C(CNS(=O)(=O)c2cccs2)c2cccnc2)CC1 (stereo not drawn)
inactive: growth inhibition [1] -6.17% | growth inhibition [2] -25.5% | viability increase [3] -3.42% | viability [4] 87.8% | viability [5] 79.1% | inhibition [6] 1.8% | RAM network inhibition [7] 5.16%

Clc1ccc(NCn2cncn2)nc1
inactive: growth inhibition [1] 12.6% | growth inhibition [2] 7.94% | viability increase [3] -1.55% | viability [4] 96.5% | viability [5] 93.5% | inhibition [6] 2.67% | RAM network inhibition [7] 3.18%

COc1ccc(C(=O)Nc2ccc(S(=O)(=O)Nc3cc(C)nc(C)n3)cc2)c(OC)c1
inactive: growth inhibition [1] 6.9% | growth inhibition [2] -0.365% | viability increase [3] 0.28% | viability [4] 98.6% | viability [5] 95.8% | inhibition [6] 1.77% | RAM network inhibition [7] 3.78%

Cc1cccc(C2N(c3ccc(F)cc3)C(=O)C3CCCN32)c1 (stereo not drawn)
inactive: growth inhibition [1] -1.45% | growth inhibition [2] -4.47% | viability increase [3] 0.04% | viability [4] 98.4% | viability [5] 94.8% | inhibition [6] 0.71% | RAM network inhibition [7] 3.46%

COC(=O)c1ccc(NC(=O)Cn2nc(SC)n(N)c2=S)cc1
inactive: growth inhibition [1] -11.2% | growth inhibition [2] -14.1% | viability increase [3] -0.99% | viability [4] 98% | viability [5] 99.3% | inhibition [6] 1.85% | RAM network inhibition [7] 7.07%

CC1(C)Nc2ccccc2N(CCC(=O)N2CCOCC2)C1=O
inactive: growth inhibition [1] -13.2% | growth inhibition [2] 0.485% | viability increase [3] -0.6% | viability [4] 92.9% | viability [5] 96.4% | inhibition [6] 0.905% | RAM network inhibition [7] 2.81%

CCNc1nc(NCC)nc(-n2nc(C)cc2C)n1
inactive: growth inhibition [1] 4.27% | growth inhibition [2] 4.28% | viability increase [3] -0.22% | viability [4] 100% | viability [5] 103% | inhibition [6] 0.2% | RAM network inhibition [7] 0.75%

COc1ccc(CCNC(=O)c2cc3ccccn3n2)c(OC)c1OC
inactive: growth inhibition [1] -3.78% | growth inhibition [2] 7.63% | viability increase [3] -0.02% | viability [4] 112% | viability [5] 106% | inhibition [6] 1.92% | RAM network inhibition [7] -0.2%

CCOC(=O)c1c(C)[nH]c(C(=O)CSc2nnnn2-c2ccccc2)c1C
inactive: growth inhibition [1] -7.16% | growth inhibition [2] -0.165% | viability increase [3] -1.88% | viability [4] 100% | viability [5] 93.4% | inhibition [6] 2.31% | RAM network inhibition [7] 1.57%

COc1ccc(NC(=O)c2c(NC(=O)CNCc3ccco3)sc3c2CCC3)c(OC)c1
inactive: growth inhibition [1] -3.54% | growth inhibition [2] -19% | viability increase [3] -1.44% | viability [4] 88.7% | viability [5] 79.2% | inhibition [6] 1.43% | RAM network inhibition [7] 5.28%

CN1CCN(c2ccccc2NC(=O)Cc2cn(C)c3ccccc23)CC1
inactive: growth inhibition [1] 3.05% | growth inhibition [2] -4.69% | viability increase [3] -2.96% | viability [4] 92.8% | viability [5] 93.7% | inhibition [6] -0.845% | RAM network inhibition [7] 2.59%

Cc1nc2ccccc2c2oc(C(=O)NCc3ccc4c(c3)OCO4)cc12
inactive: growth inhibition [1] -5.28% | growth inhibition [2] -8.97% | viability increase [3] -0.55% | viability [4] 70.8% | viability [5] 80.8% | inhibition [6] 1.01% | RAM network inhibition [7] 5.03%

CCOCCCNC(=O)c1cn(CC(C)C)c(=O)c2cc(OC)c(OC)cc12
inactive: growth inhibition [1] -22.4% | growth inhibition [2] -25.7% | viability increase [3] -2.7% | viability [4] 98.5% | viability [5] 97.9% | inhibition [6] 0.375% | RAM network inhibition [7] 4.93%

COc1ccc(Cc2nc(-c3ccc(Br)o3)no2)cc1OC
inactive: growth inhibition [1] -14.4% | growth inhibition [2] -3.81% | viability increase [3] -0.22% | viability [4] 92.2% | viability [5] 81.2% | inhibition [6] 0.995% | RAM network inhibition [7] 4.17%

Cc1ccc(C2c3c(oc4ccc(C)cc4c3=O)C(=O)N2CCCN2CCOCC2)cc1 (stereo not drawn)
inactive: growth inhibition [1] -8.48% | growth inhibition [2] -3.63% | viability increase [3] -5.72% | viability [4] 77.3% | viability [5] 84.1% | inhibition [6] 0.99% | RAM network inhibition [7] -1.21%

— PubChem BioAssay
